Laboratory results from ChEMBL document CHEMBL1139344, “Antagonists of the human A(2A) adenosine receptor. 4. Design, synthesis, and preclinical evaluation of 7-aryltriazolo[4,5-d]pyrimidines” (J Med Chem, 2009).
In brackets after ≈: the same amount, converted by molar mass. Activity calls are given as the source filed them. No cut-off for these calls is given here.

Legend:
[1] = tested on: Liver microsomes; experiment: Metabolic stability in rat liver microsomes after 30 mins; format: ADME, Microsome; conditions: 0.5 h
Procedure, shortened: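 Turnover by rodent liver microsomes measured as percent turnover after 30 min.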

[2] = molecular target: T1, Adenosine receptor A3 (Homo sapiens, UniProt P0DMS8); experiment: Displacement of radioligand from human recombinant adenosine A3 receptor at 21 degC after 60 mins by cell-based microplate scintillation counting
T1 sequence (P0DMS8 whole entry): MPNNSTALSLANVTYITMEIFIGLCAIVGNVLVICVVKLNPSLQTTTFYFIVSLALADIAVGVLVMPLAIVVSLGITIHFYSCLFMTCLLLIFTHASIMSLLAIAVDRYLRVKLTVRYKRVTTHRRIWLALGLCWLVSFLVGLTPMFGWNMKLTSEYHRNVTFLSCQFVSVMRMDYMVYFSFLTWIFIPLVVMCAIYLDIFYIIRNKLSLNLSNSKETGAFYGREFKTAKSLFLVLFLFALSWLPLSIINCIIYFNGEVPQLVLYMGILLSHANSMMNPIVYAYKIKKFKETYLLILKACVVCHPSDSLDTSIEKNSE

[3] = tested on: Rattus norvegicus; experiment: Reversal of haloperidol-induced hypolocomotion in Sprague-Dawley rat assessed as time spent for locomotor activity at 30 mg/kg, po administered 120 mins prior and measured for 60 mins; format: functional, organism-based; set-up: dose 30 mg/kg
[4] = molecular target: T2, Adenosine receptor A2b (Homo sapiens, UniProt P29275); experiment: Displacement of radioligand from human recombinant adenosine A2B receptor at 21 degC after 60 mins by cell-based microplate scintillation counting
T2 sequence (P29275 whole entry): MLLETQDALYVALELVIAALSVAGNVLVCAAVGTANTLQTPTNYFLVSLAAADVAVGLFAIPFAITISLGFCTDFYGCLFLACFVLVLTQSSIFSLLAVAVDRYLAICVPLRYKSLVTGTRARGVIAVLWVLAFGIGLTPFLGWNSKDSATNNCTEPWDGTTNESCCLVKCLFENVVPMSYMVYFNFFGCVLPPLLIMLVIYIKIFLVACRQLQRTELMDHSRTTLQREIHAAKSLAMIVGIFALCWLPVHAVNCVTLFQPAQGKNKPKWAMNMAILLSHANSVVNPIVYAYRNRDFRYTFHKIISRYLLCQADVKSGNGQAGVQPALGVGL

[5] = molecular target: Adenosine receptor A2a (Homo sapiens, UniProt P29274); experiment: Displacement of radioligand from human recombinant adenosine A2A receptor at 21 degC after 90 mins by cell-based microplate scintillation counting
[6] = molecular target: T3, Adenosine receptor A1 (Homo sapiens, UniProt P30542); experiment: Displacement of radioligand from human recombinant adenosine A1 receptor at 21 degC after 90 mins by cell-based microplate scintillation counting
T3 sequence (P30542 whole entry): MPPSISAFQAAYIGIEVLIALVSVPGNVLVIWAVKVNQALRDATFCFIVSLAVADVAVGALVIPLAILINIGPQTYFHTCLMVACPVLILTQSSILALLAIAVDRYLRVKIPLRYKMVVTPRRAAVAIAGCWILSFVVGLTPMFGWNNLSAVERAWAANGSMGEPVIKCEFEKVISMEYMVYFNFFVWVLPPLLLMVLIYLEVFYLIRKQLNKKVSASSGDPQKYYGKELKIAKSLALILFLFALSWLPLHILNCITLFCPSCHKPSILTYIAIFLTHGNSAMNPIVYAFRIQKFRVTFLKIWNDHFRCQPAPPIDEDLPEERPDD

[7] = Aqueous solubility in phosphate buffered saline; format: physicochemical
[8] = tested on: Mus musculus; experiment: Reversal of haloperidol-induced hypolocomotion in TO mouse assessed as time spent for locomotor activity at 30 mg/kg, po administered 15 mins prior and measured for 60 mins; format: functional, organism-based; set-up: dose 30 mg/kg

Sequence of Adenosine receptor A2a (P29274 whole entry): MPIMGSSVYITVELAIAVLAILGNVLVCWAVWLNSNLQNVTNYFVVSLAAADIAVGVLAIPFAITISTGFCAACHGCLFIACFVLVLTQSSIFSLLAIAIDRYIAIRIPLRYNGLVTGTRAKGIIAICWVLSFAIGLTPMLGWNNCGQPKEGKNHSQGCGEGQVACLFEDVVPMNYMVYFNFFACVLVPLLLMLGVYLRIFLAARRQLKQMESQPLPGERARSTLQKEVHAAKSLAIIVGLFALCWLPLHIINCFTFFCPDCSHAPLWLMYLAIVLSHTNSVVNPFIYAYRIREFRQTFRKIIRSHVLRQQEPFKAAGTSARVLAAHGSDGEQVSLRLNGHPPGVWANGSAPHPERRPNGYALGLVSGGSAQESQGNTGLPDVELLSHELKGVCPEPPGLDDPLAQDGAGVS

Row | Structure (SMILES) | Stability [1] | Ki [2] | Activity [3] | Ki [4] | Ki [5] | Ki [6] | solubility [7] | Activity [8]
1 | Cc1ccccc1Cn1nnc2c(-c3ccco3)nc(N)nc21 | Stable | 341 nM | inactive | 282 nM | 3 nM | 183 nM | 30 µM (≈ 9.19 µg/mL) | inactive
2 | Nc1nc(-c2ccco2)c2nnn(Cc3ccccc3F)c2n1 | Stable | 440 nM | inactive | 109 nM | 2.7 nM | 105 nM | 30 µM (≈ 9.31 µg/mL) | inactive
3 | Cc1csc(-c2nc(N)nc3c2nnn3Cc2ccccc2F)n1 |  | 1260 nM |  | 53 nM | 2.2 nM | 203 nM |  | 
4 | Nc1nc(-c2ccco2)c2nnn(Cc3c(F)cccc3F)c2n1 |  | 203 nM |  | 24 nM | 1.9 nM | 42 nM |  | 
5 | COc1cccc(Cn2nnc3c(-c4ccco4)nc(N)nc32)c1 |  | 563 nM |  | 643 nM | 1.8 nM | 77 nM |  | 
6 | Cc1cccc(Cn2nnc3c(-c4ccco4)nc(N)nc32)c1 |  | 360 nM |  | 254 nM | 3 nM | 45 nM |  | 
7 | CC(C)N(C)C(=O)c1cccc(Cn2nnc3c(-c4ccco4)nc(N)nc32)c1 | Stable | 2470 nM | inactive | 937 nM | 22 nM | 1130 nM | 30 µM (≈ 11.7 µg/mL) | inactive
8 | Nc1nc(-c2cncs2)c2nnn(Cc3ccccc3F)c2n1 |  | 1780 nM |  | 423 nM | 31 nM | 894 nM |  | 
9 | Nc1nc(-c2ccco2)c2nnn(Cc3ccco3)c2n1 |  | 240 nM |  | 192 nM | 8.8 nM | 77 nM |  | 
10 | Nc1nc(-c2ccco2)c2nnn(Cc3ccc(N)c(F)c3)c2n1 |  | 1070 nM |  | 43 nM | 0.7 nM | 120 nM |  | 
11 | N#Cc1cccc(Cn2nnc3c(-c4ccco4)nc(N)nc32)c1 |  | 693 nM |  | 630 nM | 3.9 nM | 132 nM |  | 
12 | Nc1nc(-c2ccco2)c2nnn(Cc3ccc(N)c(O)c3)c2n1 |  | 1360 nM |  | 84 nM | 1.6 nM | 249 nM |  | 
13 | Nc1nc(-c2ncco2)c2nnn(Cc3ccccc3F)c2n1 |  | 2110 nM |  | 836 nM | 41 nM | 599 nM |  | 
14 | CC(=O)Nc1ccc(Cn2nnc3c(-c4ccco4)nc(N)nc32)cc1 |  | 2380 nM |  | 443 nM | 116 nM | 2530 nM |  | 
15 | Nc1nc(-c2ccco2)c2nnn(Cc3cccc(C(=O)O)c3)c2n1 |  | 3810 nM |  | 2110 nM | 832 nM | 4140 nM |  | 
16 | COc1ccccc1Cn1nnc2c(-c3ccco3)nc(N)nc21 |  | 340 nM |  | 741 nM | 5.4 nM | 319 nM |  | 
17 | NC(=O)c1cccc(Cn2nnc3c(-c4ccco4)nc(N)nc32)c1 | Stable | 2580 nM | inactive | 132 nM | 11.1 nM | 700 nM | 30 µM (≈ 10.1 µg/mL) | inactive
18 | Nc1nc(-c2ccco2)c2nnn(Cc3ccc4[nH]nnc4c3)c2n1 |  | 3010 nM |  | 134 nM | 11.9 nM | 291 nM |  | 
19 | COC(=O)c1cccc(Cn2nnc3c(-c4ccco4)nc(N)nc32)c1 | Stable | 1170 nM |  | 907 nM | 4.1 nM | 105 nM | 30 µM (≈ 10.5 µg/mL) | 
20 | Nc1nc(-c2ccco2)c2nnn(Cc3ccc([N+](=O)[O-])cc3)c2n1 | Stable | 1230 nM | inactive | 440 nM | 28 nM | 769 nM | 30 µM (≈ 10.1 µg/mL) | inactive
21 | Nc1nc(-c2ccco2)c2nnn(Cc3cccc(O)c3)c2n1 |  | 491 nM |  | 10 nM | 4 nM | 314 nM |  | 

Row | Structure (SMILES) | Stability [1] | Ki [2] | Activity [3] | Ki [4] | Ki [5] | Ki [6] | solubility [7] | Activity [8]
22 | Nc1nc(-c2ccco2)c2nnn(Cc3cc(F)ccc3F)c2n1 |  | 450 nM |  | 128 nM | 2.2 nM | 98 nM |  | 
23 | Nc1nc(-c2ccco2)c2nnn(Cc3cccc([N+](=O)[O-])c3)c2n1 | Stable | 844 nM | inactive | 646 nM | 3.7 nM | 231 nM | 30 µM (≈ 10.1 µg/mL) | inactive
24 | NCc1ccc(Cn2nnc3c(-c4ccco4)nc(N)nc32)cc1 |  | > 10000 nM |  | 916 nM | 241 nM | 4910 nM |  | 
25 | Cc1cnc(-c2nc(N)nc3c2nnn3Cc2ccccc2F)s1 |  | 338 nM |  | 199 nM | 8.5 nM | 86 nM |  | 
26 | Nc1nc(-c2ccco2)c2nnn(Cc3cccc(F)c3F)c2n1 |  | 619 nM |  | 79 nM | 2.3 nM | 110 nM |  | 
27 | Nc1nc(-c2cccs2)c2nnn(Cc3ccccc3F)c2n1 |  | 871 nM |  | 248 nM | 8.2 nM | 154 nM |  | 
28 | Nc1nc(-c2ccco2)c2nnn(Cc3ccccc3[N+](=O)[O-])c2n1 |  | 168 nM |  | 383 nM | 6.6 nM | 400 nM |  | 
29 | Nc1nc(-c2ccco2)c2nn[nH]c2n1 | Stable |  | inactive |  | 194 nM | 3620 nM | 30 µM (≈ 6.07 µg/mL) | inactive
30 | N#Cc1ccc(Cn2nnc3c(-c4ccco4)nc(N)nc32)cc1 | Stable | 1050 nM | inactive | 885 nM | 73 nM | 738 nM | 30 µM (≈ 9.52 µg/mL) | inactive
31 | Nc1nc(-c2ccco2)c2nnn(Cc3cccc(C(F)(F)F)c3)c2n1 |  | 736 nM |  | 259 nM | 2.2 nM | 100 nM |  | 
32 | Nc1nc(-c2ccco2)c2nnn(Cc3cnccn3)c2n1 |  | 2220 nM |  | 1140 nM | 122 nM | 1170 nM |  | 
33 | Nc1nc(-c2cnn[nH]2)c2nnn(Cc3ccccc3F)c2n1 | Stable | 2810 nM | inactive | 1290 nM | 400 nM | 2960 nM | 30 µM (≈ 9.34 µg/mL) | inactive
34 | Nc1nc(-c2cc[nH]n2)c2nnn(Cc3ccccc3F)c2n1 | Stable | 1290 nM | inactive | 1780 nM | 239 nM | 1660 nM | 30 µM (≈ 9.31 µg/mL) | inactive
35 | Nc1nc(-c2ccco2)c2nnn(Cc3cccc(Cl)c3)c2n1 |  | 269 nM |  | 160 nM | 2.3 nM | 76 nM |  | 
36 | Nc1nc(-c2nccs2)c2nnn(Cc3ccccc3F)c2n1 |  | 2200 nM | inactive | 271 nM | 8.5 nM | 553 nM | 30 µM (≈ 9.82 µg/mL) | inactive
37 | CC(C)NC(=O)c1cccc(Cn2nnc3c(-c4ccco4)nc(N)nc32)c1 | Stable | 530 nM | inactive | 593 nM | 10.8 nM | 733 nM | 30 µM (≈ 11.3 µg/mL) | inactive
38 | Nc1ccc(Cn2nnc3c(-c4ccco4)nc(N)nc32)c(F)c1 |  | 685 nM |  | 23 nM | 3.5 nM | 190 nM |  | 
39 | Nc1nc(-c2ccco2)c2nnn(CC3CCCCC3)c2n1 |  | 1140 nM |  | 634 nM | 8.5 nM | 230 nM |  | 
40 | Nc1nc(-c2ccco2)c2nnn(Cc3ccc4[nH]ccc4c3)c2n1 |  | 606 nM |  | 59 nM | 1.1 nM | 27 nM |  | 
41 | Nc1nc(-c2ccco2)c2nnn(Cc3ccc4[nH]ncc4c3)c2n1 |  | 2430 nM |  | 206 nM | 8.6 nM | 190 nM |  | 
